Data taken from PubChem BioAssay.
Records with an inconclusive call do not appear.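 How the source made its calls, unless noted: active means inhibition over a set limit, the all-compound mean plus 3 SD, in both replicate runs; inconclusive means over that limit in just one replicate run; inactive means at or under that limit in both runs.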

How the values were obtained:
[1] = OD615 S. cerevisiae growth inhibition, permissive medium, pilot counter-assay, permissive growth control for S. cerevisiae lifespan shortening project (AID 705;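 active means growth inhibition above 25% in both replicates, a cutoff set 3 SD above the mean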); conditions: OD615, 24 h, at 10 µM, hits give high values
Procedure, shortened: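 System: Engineered DeaD yeast | Buffer or medium: SC raffinose/galactose permissive medium | Incubation: Cells pre-grown 4 h, then 24 h compound exposure, 30 °C humidified | Measured by: Absorbance (optical density) at 615 nm | Read-out: Reduction in yeast growth (OD615)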

[2] = Restrictive medium S. cerevisiae growth inhibition, OD615, pilot screen of yeast lifespan reduction project, restrictive growth control (AID 706;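 active means growth inhibition above a set limit, 3 SD over mean compound inhibition, in both replicates, cut at about 43% in these data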;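 further: modified DeaD lifespan yeast strain shifted to restrictive glucose medium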); conditions: OD615, 48 h, at 10 µM, hits give high values
Procedure, shortened: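 Material: modified S. cerevisiae; Medium: glucose-based CSMM-D restrictive medium; Compound dosing: one concentration, 10 µM final, 0.25% DMSO; Incubation: 48 h compound exposure at 30 °C; Measured by: OD615.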

[3] = viability gain of MRP-1-high H69AR cells under doxorubicin, pilot screen, MRP-1 activator project, CellTiter-Glo, duplicate (AID 807;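 active means viability increase at or above a cutoff of the median across tested compounds plus 3 SD, cut at about 8.5% in these data, passing the limit was not always enough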;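 further: compound pretreatment 18-22 h then 72 h combined with doxorubicin; 0% = doxorubicin alone and 100% = vehicle without doxorubicin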); conditions: H69AR viability with doxorubicin, CellTiter-Glo luminescence; at 10 µM; hits give high values
[4] = growth suppression of beta-catenin knockout HCT116, pilot screen, human colon tumor cells (AID 823;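 active means cell viability at or below a set limit in both duplicate runs, the limit being the all-compound median minus 4 SD, cut at about 23% in these data, passing the limit was not always enough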;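 further: 0% = wells killed by 20 µM Hyamine and 100% = untreated DMSO cell wells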); conditions: CellTiter-Glo, 60 h, at 10 µM, hits give low values
[5] = growth suppression of PTEN-deleted HCT116, pilot screen, cell-based, HCT116 clonal line, CellTiter-Glo (AID 824;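 active means viability at or below 27.92% in each of two runs, the all-compound median minus 4 SD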;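 further: 0% = 20 µM Hyamine control and 100% = vehicle cell control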); conditions: 60 h, at 10 µM, hits give low values
[6] = inhibitors of the yeast RAM network, pilot screen, dse1pr::URA3 reporter, 5-FOA selection (AID 869);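 further: 0% = DMSO wells with no growth and 100% = 10 µM 1-NA-PP1 with full growth; RAM network block rescues cells from 5-FOA so hits raise OD615 growth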; conditions: S. cerevisiae dse1pr::URA3 5-FOA growth, OD615, 2 d; at 10 µM; hits give high values; strain carries analog-sensitive mutant Cbk1 kinase
[7] = RAM signaling pathway blockade in yeast – S. cerevisiae, Pdr1DBD-CYC8 efflux-inhibited sensitized strain, primary screen (AID 1298;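 active means RAM network inhibition above 8.4% in each of two replicates, 3 SD over the compound average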;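 further: 0% = DMSO untreated cells without growth and 100% = 10 µM 1-NA-PP1 full growth; higher means more yeast growth rescued from 5-FOA killing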); conditions: S. cerevisiae cbk1-as DSE1-URA3 strain, 5-FOA growth OD615, 2 d; at 50 µM; hits give high values

COC(=O)C1=C(C)N=c2s/c(=C3\C(=O)Nc4ccccc43)c(=O)n2C1c1ccccc1 (configuration not stated)
inactive: growth inhibition [1] -2% | growth inhibition [2] -1.65% | viability increase [3] -4.83% | viability [4] 92.3% | viability [5] 91.6% | inhibition [6] 1.77% | RAM network inhibition [7] 3.17%

Cc1ccc(S(=O)(=O)N=C2SCCCS2)cc1
inactive: growth inhibition [1] -3.74% | growth inhibition [2] 6.67% | viability increase [3] -2.68% | viability [4] 99.2% | viability [5] 99.5% | inhibition [6] 1.31% | RAM network inhibition [7] 2.39%

CC1=Nc2ccc(C)cc2N(Cc2ccccc2)C(=O)C1
inactive: growth inhibition [1] -10.2% | growth inhibition [2] -5.19% | viability increase [3] 0.47% | viability [4] 101% | viability [5] 93.8% | inhibition [6] 0.545% | RAM network inhibition [7] 2.83%

O=C(CN1CCOc2ccccc21)NC1CCCCCCC1
inactive: growth inhibition [1] -14.2% | growth inhibition [2] 21.8% | viability increase [3] -5.54% | viability [4] 75.5% | viability [5] 78.2% | inhibition [6] 1.38% | RAM network inhibition [7] 0.83%

Fc1ccc(OCc2nc(-c3ccc(Br)o3)no2)c(F)c1
inactive: growth inhibition [1] -8.99% | growth inhibition [2] -12.8% | viability increase [3] 2.67% | viability [4] 99.5% | viability [5] 97.7% | inhibition [6] 0.82% | RAM network inhibition [7] 3.12%

Cc1nc2ccc(S(=O)(=O)NC(C(=O)NCc3ccco3)C(C)C)cc2s1 (configuration not stated)
inactive: growth inhibition [1] -6.93% | growth inhibition [2] -0.665% | viability increase [3] -2.43% | viability [4] 101% | viability [5] 101% | inhibition [6] 0.895% | RAM network inhibition [7] -0.06%

COCCNC(=O)COc1ccccc1Cl
inactive: growth inhibition [1] -8.43% | growth inhibition [2] 0.04% | viability increase [3] -1.02% | viability [4] 95.4% | viability [5] 93.8% | inhibition [6] 0.815% | RAM network inhibition [7] 1.81%

COc1ccc(CCC(C(O)C(F)(F)F)S(=O)c2ccccc2)cc1 (configuration not stated)
inactive: growth inhibition [1] -4.67% | growth inhibition [2] -15.5% | viability increase [3] -0.87% | viability [4] 95.4% | viability [5] 101% | inhibition [6] 0.54% | RAM network inhibition [7] 7.13%

Brc1ccc(-c2nc(-c3ccccn3)no2)o1
inactive: growth inhibition [1] 0.205% | growth inhibition [2] 13% | viability increase [3] -4.55% | viability [4] 73.8% | viability [5] 67.5% | inhibition [6] 2.41% | RAM network inhibition [7] 2.05%

O=C(NCCc1ccccc1)C1CCN(S(=O)(=O)c2cccnc2)CC1
inactive: growth inhibition [1] -7.37% | growth inhibition [2] 0.25% | viability increase [3] -0.16% | viability [4] 104% | viability [5] 94.8% | inhibition [6] 1.88% | RAM network inhibition [7] 1.62%

CCSc1nnc(Cn2c(=O)sc3ccccc32)n1-c1ccc(OC)cc1
inactive: growth inhibition [1] -4.46% | growth inhibition [2] 30.7% | viability increase [3] -1.8% | viability [4] 92.1% | viability [5] 86.5% | inhibition [6] -0.94% | RAM network inhibition [7] 9.11%

COCc1cc(C)nc(SCC(=O)Nc2cccc3cccnc23)c1C#N
inactive: growth inhibition [1] -15.3% | growth inhibition [2] -12.6% | viability increase [3] -1.44% | viability [4] 88.1% | viability [5] 86.4% | inhibition [6] 1.2% | RAM network inhibition [7] 8.57%

O=C(Nc1ccc2oc(-c3ccccc3)nc2c1)c1ccncc1
inactive: growth inhibition [1] -2.31% | growth inhibition [2] -10.5% | viability increase [3] 2.36% | viability [4] 79.7% | viability [5] 77.9% | inhibition [6] 0.165% | RAM network inhibition [7] 1.62%

CCc1nnc(NC(=O)CCN2C(=O)CCC2=O)s1
inactive: growth inhibition [1] 4.12% | growth inhibition [2] 5.96% | viability increase [3] 0.69% | viability [4] 97.3% | viability [5] 93.6% | inhibition [6] 0.52% | RAM network inhibition [7] 3.17%

Cc1cc(C)n(CC(=O)n2c3ccccc3c3ccccc32)n1
inactive: growth inhibition [1] 5.86% | growth inhibition [2] -3.37% | viability increase [3] -3.82% | viability [4] 78.2% | viability [5] 91.7% | inhibition [6] 0.155% | RAM network inhibition [7] -1.18%

CC(=O)NCC(=O)N(c1ccccc1)C1(C(=O)NC2CCCCC2)CCCCC1
inactive: growth inhibition [1] -3.84% | growth inhibition [2] 6.72% | viability increase [3] -2.01% | viability [4] 103% | viability [5] 98.3% | inhibition [6] 0.165% | RAM network inhibition [7] -0.7%

COc1cc(C(c2sc3nc(C)nn3c2O)N2CCc3ccccc3C2)cc(OC)c1OC (configuration not stated)
inactive: growth inhibition [1] 3.55% | growth inhibition [2] -1.53% | viability increase [3] -1.3% | viability [4] 110% | viability [5] 96.1% | inhibition [6] 1.23% | RAM network inhibition [7] 2.85%

Cn1c(=O)c2c(SCc3cccnc3)nc(CC(C)(C)C)nc2n(C)c1=O
inactive: growth inhibition [1] 0.2% | growth inhibition [2] -12% | viability increase [3] -6.27% | viability [4] 87.2% | viability [5] 80.9% | inhibition [6] 0.1% | RAM network inhibition [7] 3.24%

CCCCCn1c(SCC(=O)OC)nc2c1c(=O)[nH]c(=O)n2C
inactive: growth inhibition [1] -16.6% | growth inhibition [2] -10.6% | viability increase [3] -0.86% | viability [4] 103% | viability [5] 102% | inhibition [6] 1.29% | RAM network inhibition [7] 0.79%

Oc1c(C(c2ccc(F)cc2)N2CCc3ccccc3C2)sc2ncnn12 (configuration not stated)
inactive: growth inhibition [1] -5.9% | growth inhibition [2] -6.98% | viability increase [3] 4.08% | viability [4] 103% | viability [5] 91.7% | inhibition [6] 2.67% | RAM network inhibition [7] 3.09%

Cc1cc(Nc2cccc(F)c2)n2ncnc2n1
inactive: growth inhibition [1] -0.15% | growth inhibition [2] 12.3% | viability increase [3] 0% | viability [4] 101% | viability [5] 106% | inhibition [6] 1.23% | RAM network inhibition [7] 0.16%

O=C(COc1ccc(Cl)cc1)OCC(=O)N1CCCC1
inactive: growth inhibition [1] -6.8% | growth inhibition [2] -26.8% | viability increase [3] -2.32% | viability [4] 94.5% | viability [5] 95.3% | inhibition [6] 1.44% | RAM network inhibition [7] 3.51%

Cc1cc(C(=O)N2CCN(S(C)(=O)=O)CC2)cs1
inactive: growth inhibition [1] -7.07% | growth inhibition [2] -12.8% | viability increase [3] -1.25% | viability [4] 94.5% | viability [5] 88.9% | inhibition [6] 1.6% | RAM network inhibition [7] -0.04%

Cn1c(=O)oc2cc(S(=O)(=O)N3CCC(C(=O)N4CCN(c5ccccc5)CC4)CC3)ccc21
inactive: growth inhibition [1] 0.31% | growth inhibition [2] 3.94% | viability increase [3] -2.78% | viability [4] 94.6% | viability [5] 93.1% | inhibition [6] -0.21% | RAM network inhibition [7] 7.13%

CCOCN(C(=O)Cn1c(CO)nc2ccccc21)c1c(C)cccc1CC
inactive: growth inhibition [1] -10.7% | growth inhibition [2] 0.69% | viability increase [3] -3.12% | viability [4] 89.4% | viability [5] 94.4% | inhibition [6] 2.68% | RAM network inhibition [7] 7.56%

c1nnc2c3c4c(sc3ncn12)CCC4
inactive: growth inhibition [1] -1.74% | growth inhibition [2] 15.2% | viability increase [3] -3.97% | viability [4] 96.6% | viability [5] 107% | inhibition [6] 1.25% | RAM network inhibition [7] 6.33%

COc1ccc(-c2nc(C#N)c(NCCN(C)C)o2)cc1
inactive: growth inhibition [1] -5.38% | growth inhibition [2] -5.11% | viability increase [3] -0.95% | viability [4] 101% | viability [5] 97.5% | inhibition [6] 0.355% | RAM network inhibition [7] 3.09%

Cn1c(Cn2c(=O)sc3ccccc32)nnc1SCC(=O)NC1CCCC1
inactive: growth inhibition [1] -9.37% | growth inhibition [2] -5.96% | viability increase [3] -1.04% | viability [4] 102% | viability [5] 103% | inhibition [6] 0% | RAM network inhibition [7] 3.56%

CCOC(=O)N1CCN(c2ncnc3nc[nH]c23)CC1
inactive: growth inhibition [1] -8.7% | growth inhibition [2] -10.1% | viability increase [3] -1.85% | viability [4] 109% | viability [5] 106% | inhibition [6] 0.595% | RAM network inhibition [7] 4.23%

O=C(c1ccc(S(=O)(=O)N2CCOCC2)cc1)N1CCN(c2ccccc2)CC1
inactive: growth inhibition [1] -12.5% | growth inhibition [2] 2.02% | viability increase [3] 0.13% | viability [4] 93.7% | viability [5] 101% | inhibition [6] 1.82% | RAM network inhibition [7] 1.64%

COc1ccccc1C(=O)NCc1ccc2c(c1)OCO2
inactive: growth inhibition [1] -21.2% | growth inhibition [2] -10.3% | viability increase [3] 0.91% | viability [4] 107% | viability [5] 107% | inhibition [6] 0.52% | RAM network inhibition [7] 2.54%

COc1ccc(Cl)cc1NC(=O)c1nc2nc(C)cc(C(F)F)n2n1
inactive: growth inhibition [1] -3.76% | growth inhibition [2] -10.8% | viability increase [3] -4.12% | viability [4] 94.4% | viability [5] 88.4% | inhibition [6] 2.35% | RAM network inhibition [7] 2.1%

Cc1cc2ccccc2n1CCNC(=O)C(C)C
inactive: growth inhibition [1] -8.34% | growth inhibition [2] -7.54% | viability increase [3] -1.99% | viability [4] 102% | viability [5] 98.7% | inhibition [6] 0.15% | RAM network inhibition [7] 2.1%

Cc1cc(N2CCCc3ccccc32)n2ncnc2n1
inactive: growth inhibition [1] -2.53% | growth inhibition [2] -1.67% | viability increase [3] -1.21% | viability [4] 97.9% | viability [5] 105% | inhibition [6] 0.97% | RAM network inhibition [7] 0.93%

CCOC(=O)C(C)Sc1nnc(Cc2cc(=O)[nH]c(=O)[nH]2)n1-c1cccc(OC)c1 (configuration not stated)
inactive: growth inhibition [1] -8.94% | growth inhibition [2] -10% | viability increase [3] 0.04% | viability [4] 101% | viability [5] 96.9% | inhibition [6] 0.395% | RAM network inhibition [7] -1.47%

Nc1nc(SCc2ccc(Cl)cc2)ns1
inactive: growth inhibition [1] 10.4% | growth inhibition [2] 7.05% | viability increase [3] 1.03% | viability [4] 98.4% | viability [5] 89.2% | inhibition [6] 0.695% | RAM network inhibition [7] 0.78%
